Measurements gathered from unrelated publications.
Protocols differ between the studies behind these lines.
Target: Serine/threonine-protein kinase PLK1 (PLK1, Homo sapiens, UniProt P53350)

For `Cn1cncc1[C@@](O)(COc1ccc(C#N)cc1-c1ccc(OC(F)(F)F)cc1)c1ccc(C#N)cc1`, the remaining binding was 83% (cell-free assay; competition with immobilised ligand; 1 µM).
For `COc1ncccc1-c1cnn2ccc(N3CCN(C(=O)OC(C)C)CC3)nc12`, the remaining binding was 100% (binding; competition with immobilised ligand; 1 µM).
The inhibition of `Cn1cc(-c2cccc(N3CCc4c(sc5c4CC(C)(C)C5)C3=O)c2CO)cc(Nc2ccncn2)c1=O` is reported as 4% (enzyme activity; inhibitor; 1 µM).
For `O=c1[nH]c2ccccc2n1C1CCN(Cc2ccc(-c3[nH]c4cc5ncnc5cc4nc3-c3ccccc3)cc2)CC1`, the remaining signal was 109% (cell-free assay; 0.5 µM).
For `C#Cc1n[nH]c2c(-c3cn([C@@H](C)c4ccccc4)c(=O)[nH]c3=O)cc(F)cc12`, the inhibition was 2.9% (enzyme activity; inhibitor; 0.1 µM).
With `Nc1ncc(-c2nc(N3CCOCC3)nc(N3CCOCC3)n2)c(C(F)F)n1` the remaining binding was 66% (binding; competition with immobilised ligand; 10 µM).
`CC(C)(C)c1cc(C=C(C#N)C#N)cc(Br)c1O` gave a remaining activity of 92.3% (enzyme activity; inhibitor; 0.5 µM).
For `Cc1nn(C)cc1-c1nc2c(N3CCN(Cc4ccc(Cl)cc4)CC3)c(Cl)cnc2[nH]1`, the remaining binding was 100% (binding; competition with immobilised ligand; 1 µM).
With `C#Cc1n[nH]c2c(-c3cn([C@@H](C)c4ccccn4)c(=O)[nH]c3=O)cc(F)cc12` the inhibition was 2.9% (enzyme activity; inhibitor; 0.1 µM).
`N#CC1(c2ccccn2)CCN(Cc2cc(C(=O)O)c(=O)n3ccccc23)CC1` has a remaining binding of 70% (cell-free assay; competition with immobilised ligand; 1 µM).
`Cn1cc(-c2cc(F)cc(N3CCn4c(cc5c4CCCC5)C3=O)c2CO)cc(Nc2ccc(N3CCN(C4COC4)CC3)cn2)c1=O` has an inhibition of 11% (enzyme activity; inhibitor; 0.1 µM).
